This is an account of results in ChEMBL document CHEMBL2331325, “Antioxidant lignans and chromone glycosides from Eurya japonica” (J Nat Prod, 2013).

The test system of series [1] is Radical scavenging activity. Briefly: Antioxidant activity assessed as DPPH radical scavenging activity […]. Type of series: functional. Summed up: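 Shaken in the dark at room temperature for 30 min, then absorbance read at 517 nm. Negative control without compound. ED50 taken as the concentration scavenging 50% of DPPH radicals.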
Series [2] deals with RAW264.7. The series can be described thus: Inhibition of LPS-induced NO production in mouse RAW264.7 cells after 24 hrs at 20 ug/ml. On the set-up: scale not given: the % may be the effect or the level left. It counts as functional.
The nature of series [3]: Cytotoxicity against mouse RAW264.7 cells assessed as cell viability at 20 ug/ml after 24 hrs by MTT assay. Type of series: cell-based. To be noted: read-out: Activity. The gist of the method: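 Viability of RAW 264.7 cells measured by MTT after 24 h co-treatment with LPS (1000 ng/mL) and compound at 20 μg/mL. Compounds dissolved in DMSO and diluted in sterile PBS.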

Series [4] relates to RAW264.7. The series can be described thus: Inhibition of LPS-induced NO production in mouse RAW264.7 cells after 24 hrs. The conditions noted are these: RAW264.7, 24 h. It counts as functional, cell-based.

Turning to `COc1cc(CCCO)cc(OC)c1O[C@@H]1O[C@H](CO)[C@@H](O)[C@H](O)[C@H]1O`, in series [1], the ED50 was > 100 µM.

In the case of `O=C1C=CC(O)(CCO[C@@H]2O[C@H](COC(=O)/C=C/c3ccc(O)cc3)[C@@H](O)[C@H](O)[C@H]2O)C=C1`, the ED50 in series [1] was > 100 µM.

For `COc1cc2c(c(OC)c1O)[C@H]1c3c(cc(OC)c(O)c3OC)OC[C@@H](C2)[C@H]1CO[C@@H]1O[C@H](CO)[C@@H](O)[C@H](O)[C@H]1O`, the ED50 in series [1] came out at 24.7 µM. In the series with RAW264.7 [2], this compound came in with an Activity of 40.37%. Moreover, the viability at 24 h, 20 ug/ml in series [3] was found to be 110%.

Take `COc1cc([C@@H]2c3c(cc(OC)c(O)c3OC)C[C@H](CO)[C@H]2CO[C@@H]2O[C@H](CO)[C@@H](O)[C@H](O)[C@H]2O)cc(OC)c1O`: the ED50 in series [1] came out at 26.6 µM. The same compound gave an Activity in the series on RAW264.7 [2] of 38.76%. In addition, the viability at 24 h, 20 ug/ml in series [3] worked out at 104%.

For the compound `COc1ccc(O[C@@H]2O[C@H](CO)[C@@H](O)[C@H](O)[C@H]2O)cc1OC`, the ED50 in series [1] is > 100 µM.

For the compound `O=C(/C=C/c1ccc(O)cc1)OC[C@H]1O[C@@H](OCCc2ccc(O)c(O)c2)[C@H](O)[C@@H](O)[C@@H]1O`, the ED50 in series [1] amounted to 33 µM.

Regarding `O=c1c(O[C@@H]2OC[C@@H](O)[C@H](O)[C@H]2O)coc2cc(O)cc(O)c12`, the ED50 in series [1] is > 100 µM. The compound also showed an Activity in the series with RAW264.7 [2] of 36.24%. Further, the viability at 24 h, 20 ug/ml in series [3] came to 102%.

For the compound `COc1cc(CCO)cc(OC)c1O[C@@H]1O[C@H](CO)[C@@H](O)[C@H](O)[C@H]1O`, the ED50 in series [1] was > 100 µM.

As for `O=C1c2c(O)cc(O)cc2O[C@@H](c2ccc(O)c(O)c2)[C@@H]1O[C@@H]1O[C@H](CO)[C@@H](O)[C@H](O)[C@H]1O`, the ED50 in series [1] is 36.2 µM. The same compound showed an Activity with RAW264.7 [2] of 35.78%. In addition, in series [3], the viability at 24 h, 20 ug/ml worked out at 105%.

Take `O=C1c2c(O)cc(O)cc2OC(c2ccc(O)c(O)c2)C1O[C@@H]1OC[C@@H](O)[C@H](O)[C@H]1O` (single isomer, unassigned): in series [1], the ED50 was 25.2 µM. In addition, the Activity with RAW264.7 [2] is given as 37.84%. In series [3], the viability at 24 h, 20 ug/ml was 107%.

For `O=c1c(O[C@@H]2OC[C@H](O)[C@H](O)[C@H]2O)coc2cc(O)cc(O)c12`, the ED50 in series [1] worked out at 133 µM. This compound also showed an Activity in the series with RAW264.7 [2] of 38.07%. Besides, the viability at 24 h, 20 ug/ml in series [3] was found to be 106%.

In the series on RAW264.7 [4], `O=c1c(O)c(-c2ccc(O)c(O)c2)oc2cc(O)cc(O)c12` [QUERCETIN] registered an IC50 of 1.3 µM.

Take `O=C1c2c(O)cc(O)cc2O[C@H](c2ccc(O)c(O)c2)[C@@H]1O[C@@H]1OC[C@@H](O)[C@H](O)[C@H]1O`: the ED50 in series [1] was found to be 26.6 µM. In the series with RAW264.7 [2], this compound came in with an Activity of 35.32%. In addition, the viability at 24 h, 20 ug/ml in series [3] was 108%.

`Cc1c(C)c2c(c(C)c1O)CC[C@@](C)(CCC[C@H](C)CCC[C@H](C)CCCC(C)C)O2`: the ED50 in series [1] amounted to 27.2 µM.

Regarding `COc1cc(O[C@@H]2O[C@H](CO)[C@@H](O)[C@H](O)[C@H]2O)cc(OC)c1OC`, in series [1], the ED50 was > 100 µM.

As to `COc1cc([C@H]2c3c(cc(OC)c(O)c3OC)C[C@@H](CO[C@@H]3O[C@H](CO)[C@@H](O)[C@H](O)[C@H]3O)[C@@H]2CO)cc(OC)c1O`, the ED50 in series [1] turned out to be 37.6 µM. Also, in the series on RAW264.7 [2], the Activity is given as 39.22%. Moreover, in series [3], the viability at 24 h, 20 ug/ml was 101%.

As for `O=C1O[C@H]2[C@H](O)[C@@H](O)[C@H](CO)O[C@@H]2c2c1cc(O)c(O)c2O`, the ED50 in series [1] was > 100 µM.

For `CC[C@H](CC[C@@H](C)[C@H]1CC[C@H]2[C@@H]3CC=C4C[C@@H](O[C@@H]5O[C@H](CO)[C@@H](O)[C@H](O)[C@H]5O)CC[C@]4(C)[C@H]3CC[C@]12C)C(C)C`, the ED50 in series [1] was > 100 µM.

In the case of `O=C1c2c(O)cc(O)cc2O[C@H](c2ccc(O)c(O)c2)[C@H]1O[C@@H]1O[C@H](CO)[C@@H](O)[C@H](O)[C@H]1O`, in series [1], the ED50 worked out at 33.5 µM. Also, the Activity in the series on RAW264.7 [2] is listed as 35.55%. Also, the viability at 24 h, 20 ug/ml in series [3] was 101%.

Turning to `COc1cc(O[C@@H]2O[C@H](CO)[C@@H](O)[C@H](O)[C@H]2O)cc(O)c1OC`, in series [1], the ED50 is > 100 µM.

On to `COc1cc([C@H]2c3cc(O)c(OC)cc3C[C@@H](CO)[C@@H]2CO[C@@H]2O[C@@H](C)[C@H](O)[C@@H](O)[C@H]2O)ccc1O` [AVICULIN], for which, in series [1], the ED50 came to 44.8 µM. Also, the Activity with RAW264.7 [2] worked out at 39.68%. Moreover, the viability at 24 h, 20 ug/ml in series [3] was determined as 112%.

As for `O=C1c2c(O)cc(O)cc2O[C@H](c2ccc(O)c(O)c2)[C@H]1O[C@@H]1OC[C@@H](O)[C@H](O)[C@H]1O`, the ED50 in series [1] was determined as 30.4 µM. For the same compound, the Activity in the series on RAW264.7 [2] is on record as 33.26%. In series [3], the viability at 24 h, 20 ug/ml was determined as 105%.

As to `O=c1c(O[C@@H]2O[C@H](CO)[C@@H](O)[C@H](O)[C@H]2O)coc2cc(O)cc(O)c12`, the ED50 in series [1] is > 100 µM. The Activity in the series with RAW264.7 [2] worked out at 53.79%. In series [3], the viability at 24 h, 20 ug/ml is 105%.

Consider `COc1cc(CO)cc(OC)c1O[C@@H]1O[C@H](CO)[C@@H](O)[C@H](O)[C@H]1O`, for which, in series [1], the ED50 was > 100 µM.

Consider `COc1cc2c(c(OC)c1O)[C@@H]1c3c(cc(OC)c(O)c3OC)OC[C@H](C2)[C@@H]1CO[C@@H]1O[C@H](CO)[C@@H](O)[C@H](O)[C@H]1O`, for which the ED50 in series [1] is 23.4 µM. Also, the Activity with RAW264.7 [2] was 38.99%. For the same compound, the viability at 24 h, 20 ug/ml in series [3] was 106%.

In the case of `O=C1c2c(O)cc(O)cc2O[C@@H](c2ccc(O)c(O)c2)[C@H]1O[C@@H]1OC[C@@H](O)[C@H](O)[C@H]1O`, in series [1], the ED50 is 26.5 µM. The compound further gave an Activity in the series on RAW264.7 [2] of 36.7%. Moreover, in series [3], the viability at 24 h, 20 ug/ml stood at 102%.

Regarding `C=C(C)[C@@H]1CC[C@]2(C(=O)O)CC[C@]3(C)[C@H](CC[C@@H]4[C@@]5(C)CC[C@H](O)C(C)(C)[C@@H]5CC[C@]43C)[C@@H]12` [BETULINIC ACID], in series [1], the ED50 is > 100 µM. In the series on RAW264.7 [2], the Activity was found to be 56.19%. The viability at 24 h, 20 ug/ml in series [3] was determined as 60.3%.

As a reminder, the IC50 is the midpoint of a concentration-inhibition curve.
